ChEMBL document CHEMBL1121880, “Synthesis and antiviral activity of 5-[(cyanomethylene)oxy]-2'-deoxyuridine” (J Med Chem, 1981)
In brackets after ≈: the same amount, converted by molar mass.

What was measured:
Format in all cases: functional, cell-based
Settings in all cases: Oryctolagus cuniculus
PRK [1] = assay: Concentration required to reduce HSV-2 induced cytopathogenicity by 50% in primary rabbit kidney (PRK) cells; 10-150
PRK [2] = assay: Concentration required to inhibit incorporation of [1,'2'-3H]dUrd into DNA of primary rabbit kidney (PRK) cells by 50%
Method in brief: (§1)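 Uninfected primary rabbit kidney cells; IC50 = concentration reducing incorporation of [Me-3H]dThd or [1',2'-3H]dUrd into host cell DNA by 50%.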

PRK [3] = assay: Concentration required to reduce HSV-1(KOS) induced cytopathogenicity by 50% was measured by the addition of [Me-3H]-dThd
PRK [4] = assay: Concentration required to inhibit incorporation of [Me-3H]-dThd into DNA of primary rabbit kidney (PRK) cells by 50%; method in brief: as §1
PRK [5] = assay: Concentration required to reduce HSV-1(KOS) induced cytopathogenicity by 50% was measured by the addition of [1,'2'-3H]dUrd
Method in brief: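 HSV-1 (KOS) cytopathogenicity in PRK cells (100 CCID50 inoculum) with dThd or dUrd, unlabelled, added together with test compound at 100 μg/mL final, the highest level not itself inhibiting virus replication. CPE scored at 100% destruction in untreated infected controls; IC50 = concentration halving cytopathogenicity.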

PRK [6] = assay: Concentration required to reduce TK-HSV-1 (B2006) induced cytopathogenicity by 50% in primary rabbit kidney (PRK) cells
PRK [7] = assay: Concentration required to reduce HSV-1(KOS) induced cytopathogenicity by 50%
Method in brief: (§2)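 PRK cell cultures infected with 100 CCID50 HSV-1 (KOS), then given varying compound concentrations right after virus adsorption, without added nucleoside.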

PRK [8] = assay: Concentration required to reduce HSV-1 induced cytopathogenicity by 50% in primary rabbit kidney (PRK) cells; 2-4
PRK [9] = assay: Compound was evaluated for antiviral activity in rabbit kidney cells infected with vaccinia virus
PRK [10] = assay: Concentration required to reduce HSV-1 induced cytopathogenicity by 50% in primary rabbit kidney (PRK) cells; 1-1.5
PRK [11] = assay: Concentration required to reduce HSV-1(KOS) induced cytopathogenicity by 50% was measured; method in brief: as §2
PRK [12] = assay: Concentration required to reduce HSV-2 induced cytopathogenicity by 50% in primary rabbit kidney (PRK) cells; 7-40
PRK [13] = assay: Concentration required to reduce HSV-1(KOS) induced cytopathogenicity in primary Rabbit by 50%
Method in brief: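 Confluent primary rabbit kidney cell cultures inoculated with 100 CCID50 HSV-1 (KOS); varying compound concentrations added immediately after virus adsorption. Cytopathogenicity scored once virus-infected untreated controls reached 100% cell destruction; IC50 = concentration reducing cytopathogenicity by 50%.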

PRK [14] = assay: Concentration required to reduce HSV-1(KOS) induced cytopathogenicity primary rabbit kidney by 50% was measured by the addition of [1,'2'-3H]dUrd
PRK [15] = assay: Concentration required to reduce HSV-1(KOS) induced cytopathogenicity primary rabbit kidney by 50% was measured by the addition of [Me-3H]-dThd
PRK [16] = assay: Concentration required to reduce HSV-2 induced cytopathogenicity by 50% in primary rabbit kidney (PRK) cells; 0.2-0.4
PRK [17] = assay: Concentration required to reduce HSV-1 induced cytopathogenicity by 50% in primary rabbit kidney (PRK) cells
PRK [18] = assay: Concentration required to reduce HSV-2 induced cytopathogenicity by 50% in primary rabbit kidney (PRK) cells; 2-4
PRK [19] = assay: Concentration required to reduce HSV-1 induced cytopathogenicity by 50% in primary rabbit kidney (PRK) cells; 4-10

| Structure (SMILES) | IC50 (PRK [2]) [µg/mL] | IC50 (PRK [3]) [µg/mL] | IC50 (PRK [4]) [µg/mL] | IC50 (PRK [5]) [µg/mL] | IC50 (PRK [6]) [µg/mL] | IC50 (PRK [9]) [µg/mL] | IC50 (PRK [11]) [µg/mL] | also measured |
| --- | --- | --- | --- | --- | --- | --- | --- | --- |
| N#CCOc1cn([C@H]2C[C@H](O)[C@@H](CO)O2)c(=O)[nH]c1=O | > 400 | > 400 | 400 (≈ 1410 µM) | > 400 | > 400 | 150 (≈ 530 µM) |  | IC50 (PRK [1]): 10 µg/mL (≈ 35.3 µM); IC50 (PRK [7]): 1.5 µg/mL (≈ 5.3 µM); IC50 (PRK [8]): 2 µg/mL (≈ 7.06 µM) |
| C#CCOc1cn([C@H]2C[C@H](O)[C@@H](CO)O2)c(=O)[nH]c1=O | 100 (≈ 354 µM) | 400 (≈ 1420 µM) | 200 (≈ 709 µM) | 40 (≈ 142 µM) | > 200 | 20 (≈ 70.9 µM) | 0.7 (≈ 2.48 µM) | IC50 (PRK [10]): 1 µg/mL (≈ 3.54 µM); IC50 (PRK [12]): 19 µg/mL (≈ 67.3 µM) |
| N#Cc1cn([C@H]2C[C@H](O)[C@@H](CO)O2)c(=O)[nH]c1=O | 8 (≈ 31.6 µM) |  | > 400 |  |  |  |  |  |
| O=c1[nH]c(=O)n([C@H]2C[C@H](O)[C@@H](CO)O2)cc1F [FLOXURIDINE] |  |  |  |  |  |  |  | IC50 (PRK [13]): 1 µg/mL (≈ 4.06 µM); IC50 (PRK [14]): 10 µg/mL (≈ 40.6 µM); IC50 (PRK [15]): > 400 µg/mL |
| O=c1[nH]c(=O)n([C@H]2C[C@H](O)[C@@H](CO)O2)cc1I [IDOXURIDINE] | 0.3 (≈ 0.847 µM) |  | 1 (≈ 2.82 µM) |  | 200 (≈ 565 µM) | 0.4 (≈ 1.13 µM) |  | IC50 (PRK [16]): 0.2 µg/mL (≈ 0.565 µM); IC50 (PRK [17]): 0.1 µg/mL (≈ 0.282 µM) |
| Nc1ncnc2c1ncn2[C@@H]1O[C@H](CO)[C@@H](O)[C@@H]1O [VIDARABINE] | 10 (≈ 37.4 µM) | 1 (≈ 3.74 µM) | 20 (≈ 74.8 µM) | 1 (≈ 3.74 µM) | 10 (≈ 37.4 µM) | 0.4 (≈ 1.5 µM) | 4 (≈ 15 µM) | IC50 (PRK [18]): 3 µg/mL (≈ 11.2 µM); IC50 (PRK [19]): 7 µg/mL (≈ 26.2 µM) |
